Data on 28 compounds can be found in ChEMBL document CHEMBL3351269, “Phenylimidazoles as potent and selective inhibitors of coagulation factor XIa with in vivo antithrombotic activity” (J Med Chem, 2014).

Some results are limits rather than exact numbers.

In one data set the target is Coagulation factor XI (Homo sapiens, UniProt P03951). In words: Inhibition of human coagulation factor 11a using p-nitroaniline as substrate assessed as substrate hydrolysis by spectrophotometrically. The essentials: (§1)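 Purified human enzymes; reaction started by adding enzyme to substrate with or without inhibitor, excess substrate and inhibitor over enzyme, 1% DMSO, room temperature, 10–120 min. pNA read at 405 nm. FXIa, FXIIa and chymotrypsin in HEPES pH 7.4 with NaCl, KCl and PEG; FXa and kallikrein in phosphate pH 7.5; FVIIa in HEPES with CaCl2. IC50 from duplicates over 8–11 concentrations, converted to Ki assuming competitive inhibition.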

The next data set concerns the target T1, Coagulation factor VII (Homo sapiens, UniProt P08709).
T1 sequence (P08709 whole entry): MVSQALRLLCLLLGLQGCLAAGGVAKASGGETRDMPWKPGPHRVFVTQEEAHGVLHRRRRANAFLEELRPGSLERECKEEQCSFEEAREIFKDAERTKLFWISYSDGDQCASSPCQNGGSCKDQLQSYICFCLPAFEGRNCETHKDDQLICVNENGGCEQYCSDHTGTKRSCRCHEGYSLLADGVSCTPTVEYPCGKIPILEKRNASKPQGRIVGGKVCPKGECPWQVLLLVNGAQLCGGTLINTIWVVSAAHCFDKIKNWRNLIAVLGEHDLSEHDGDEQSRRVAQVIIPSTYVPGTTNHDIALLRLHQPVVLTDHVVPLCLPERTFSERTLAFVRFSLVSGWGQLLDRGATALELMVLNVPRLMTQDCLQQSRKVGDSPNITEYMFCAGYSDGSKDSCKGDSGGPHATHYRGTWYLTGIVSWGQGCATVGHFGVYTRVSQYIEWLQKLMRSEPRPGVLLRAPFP
The data set is described as follows: Inhibition of human coagulation factor 7a using H-(D)-Ile-Pro-Arg-pNA as substrate by spectrophotometric analysis. A digest of the protocol: as §1

For another data set, the target named is Coagulation factor X (Homo sapiens, UniProt P00742). In words: Inhibition of human coagulation factor 10a using N-benzoyl-Ile-Glu-(OH, OMe)-Gly-Arg-pNA as substrate by spectrophotometric analysis. The essentials: as §1
The target of another data set is Plasma kallikrein (Homo sapiens, UniProt P03952). In words: Inhibition of human plasma kallikrein using H-D-Pro-Phe-Arg-pNA as substrate. A digest of the protocol: as §1
Data set [1] in a line: Anticoagulant activity in healthy human plasma assessed as concentration required to 2 fold prolong clotting time by aPTT assay. The data set is classed as functional. A digest of the protocol: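 Citrated human plasma from healthy volunteers (one-tenth volume 0.11 M buffered citrate; spun 2000g, 10 min, kept on ice). Inhibitor from 10 mM DMSO stock, diluted in plasma, up to seven concentrations. aPTT with Alexin: plasma warmed 1 min at 37 °C, reagent added, CaCl2 2 min later. Duplicates, as ratio to baseline. EC2x by linear interpolation, as total plasma concentration.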

Data set [2] in a line: Solubility of the compound in 100 mM phosphate buffer at pH 7.4. It is filed as physicochemical. A digest of the protocol: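 Solubility of the amorphous bis-HCl salt in 100 mM phosphate buffer, pH 7.4.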
A further data set concerns Oryctolagus cuniculus. The data set is described as follows: Antithrombotic activity in iv dosed New Zealand male rabbit AV-shunt thrombosis model assessed as inhibition of thrombus formation infused at 1 mg/kg/hr. The data set is classed as functional. The note with it: read-out: ID50 (the source's name).

Chain of Coagulation factor X (P00742 41-179 limits assumed): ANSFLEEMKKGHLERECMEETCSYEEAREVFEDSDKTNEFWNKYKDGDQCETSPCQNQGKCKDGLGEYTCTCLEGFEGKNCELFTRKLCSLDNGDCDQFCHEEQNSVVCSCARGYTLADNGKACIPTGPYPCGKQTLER
Chain of Coagulation factor X (P00742 235-488 limits assumed): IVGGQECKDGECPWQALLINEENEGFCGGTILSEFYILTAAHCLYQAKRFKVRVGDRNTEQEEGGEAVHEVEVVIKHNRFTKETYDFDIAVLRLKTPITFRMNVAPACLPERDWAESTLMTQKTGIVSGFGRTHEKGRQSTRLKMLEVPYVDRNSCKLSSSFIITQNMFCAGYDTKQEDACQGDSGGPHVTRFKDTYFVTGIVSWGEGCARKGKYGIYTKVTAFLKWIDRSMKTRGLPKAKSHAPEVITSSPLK
Chain of Plasma kallikrein (P03952 20-390 limits assumed): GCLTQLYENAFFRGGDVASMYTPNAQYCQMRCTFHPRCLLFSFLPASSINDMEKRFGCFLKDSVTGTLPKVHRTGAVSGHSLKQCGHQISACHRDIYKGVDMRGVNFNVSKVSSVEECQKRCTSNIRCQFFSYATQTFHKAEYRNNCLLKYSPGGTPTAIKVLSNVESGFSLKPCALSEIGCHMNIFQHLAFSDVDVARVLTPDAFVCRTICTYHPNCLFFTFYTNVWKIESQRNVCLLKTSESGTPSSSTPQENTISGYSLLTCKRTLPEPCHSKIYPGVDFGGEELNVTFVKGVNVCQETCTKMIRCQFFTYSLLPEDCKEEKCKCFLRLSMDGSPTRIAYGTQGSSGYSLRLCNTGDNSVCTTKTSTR
Chain of Plasma kallikrein (P03952 391-638 limits assumed): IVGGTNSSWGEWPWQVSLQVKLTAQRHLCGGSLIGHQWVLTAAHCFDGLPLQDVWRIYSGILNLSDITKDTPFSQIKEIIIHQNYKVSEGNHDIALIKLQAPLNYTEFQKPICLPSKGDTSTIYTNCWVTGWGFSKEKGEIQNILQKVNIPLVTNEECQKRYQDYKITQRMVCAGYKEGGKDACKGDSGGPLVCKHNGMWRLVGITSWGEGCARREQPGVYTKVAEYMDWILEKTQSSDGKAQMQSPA
Chain of Coagulation factor XI (P03951 19-387 limits assumed): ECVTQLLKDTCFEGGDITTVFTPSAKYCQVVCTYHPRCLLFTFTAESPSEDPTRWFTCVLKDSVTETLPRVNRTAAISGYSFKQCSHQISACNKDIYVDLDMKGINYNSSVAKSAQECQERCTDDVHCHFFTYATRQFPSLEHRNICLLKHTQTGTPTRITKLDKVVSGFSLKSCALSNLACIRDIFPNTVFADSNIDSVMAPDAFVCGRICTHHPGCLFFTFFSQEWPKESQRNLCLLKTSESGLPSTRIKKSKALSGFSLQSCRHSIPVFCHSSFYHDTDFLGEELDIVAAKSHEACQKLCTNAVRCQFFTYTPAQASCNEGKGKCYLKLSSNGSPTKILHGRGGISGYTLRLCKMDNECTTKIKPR
Chain of Coagulation factor XI (P03951 388-625 limits assumed): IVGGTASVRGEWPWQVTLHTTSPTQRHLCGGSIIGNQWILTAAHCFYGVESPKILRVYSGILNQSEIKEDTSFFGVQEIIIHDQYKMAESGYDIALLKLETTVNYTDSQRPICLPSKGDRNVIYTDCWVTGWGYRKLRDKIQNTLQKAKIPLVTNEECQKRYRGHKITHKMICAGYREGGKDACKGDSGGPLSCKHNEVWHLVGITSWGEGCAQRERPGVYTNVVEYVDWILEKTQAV

In the case of `CC(C)CC(=O)Nc1cc(-c2ccc(C(N)=O)cc2C(=O)O)cc([C@@H]2C[C@](C)(c3ccccc3)c3cc(C(=N)N)ccc3N2)c1`, the Ki turned out to be 0.0002 µM on Coagulation factor XI, 0.63 µM on Coagulation factor VII, 0.34 µM on Coagulation factor X and 0.002 µM on Plasma kallikrein. Further, the 2aPTT in data set [1] is 2 µM.
With `NC[C@H]1CC[C@H](C(=O)N[C@@H](Cc2ccccc2)c2nc(-c3ccc(S(N)(=O)=O)cc3)c[nH]2)CC1`, the inhibitory constant (Ki) on Coagulation factor XI was 1.34 µM; on Coagulation factor VII it was above 10.9 µM; at Coagulation factor X, above 8.18 µM; on Plasma kallikrein, 5.54 µM.
Take `NC[C@H]1CC[C@H](C(=O)N[C@@H](Cc2ccccc2)c2nc(-c3ccccc3)c[nH]2)CC1.O=C(O)C(F)(F)F`: the Ki on Coagulation factor XI is 0.12 µM; on Coagulation factor VII, above 10.9 µM; at Coagulation factor X, above 8.18 µM; on Plasma kallikrein, 0.33 µM. Further, the 2aPTT in data set [1] was above 40 µM.
On to `N#Cc1ccc(-c2c[nH]c([C@H](Cc3ccccc3)NC(=O)[C@H]3CC[C@H](CN)CC3)n2)cc1`, for which the inhibition constant (Ki) at Coagulation factor XI is 0.23 µM; on Coagulation factor VII, above 10.9 µM; at Coagulation factor X, above 8.18 µM; on Plasma kallikrein, 0.94 µM.
The like results for `COC(=O)c1ccc(-c2c[nH]c([C@H](Cc3ccccc3)NC(=O)[C@H]3CC[C@H](CN)CC3)n2)cc1` were, in that order, 0.8 µM, above 10.9 µM, above 8.18 µM and 1.92 µM.
As to `CCOC(=O)Cc1ccc(-c2c[nH]c([C@H](Cc3ccccc3)NC(=O)[C@H]3CC[C@H](CN)CC3)n2)cc1`, the inhibition constant Ki on Coagulation factor XI was 0.495 µM; at Coagulation factor VII, above 10.9 µM; on Coagulation factor X it was above 8.18 µM; on Plasma kallikrein, 1.36 µM.
The like results for `N#Cc1cccc(-c2c[nH]c([C@H](Cc3ccccc3)NC(=O)[C@H]3CC[C@H](CN)CC3)n2)c1` were, in that order, 1.12 µM, above 10.9 µM, above 8.18 µM and 1.17 µM.
The like results for `CCOC(=O)Cc1cccc(-c2c[nH]c([C@H](Cc3ccccc3)NC(=O)[C@H]3CC[C@H](CN)CC3)n2)c1` were, in that order, 0.63 µM, above 10.9 µM, above 8.18 µM and 1.47 µM.
For `NC[C@H]1CC[C@H](C(=O)N[C@@H](Cc2ccccc2)c2nc(-c3ccc(C(N)=O)cc3)c[nH]2)CC1.O=C(O)C(F)(F)F`, the Ki at Coagulation factor XI was 0.03 µM; at Coagulation factor VII, above 10.9 µM; at Coagulation factor X, above 9 µM; at Plasma kallikrein it was 0.06 µM. In data set [1], the 2aPTT is above 40 µM.
With `CNC(=O)c1ccc(-c2c[nH]c([C@H](Cc3ccccc3)NC(=O)[C@H]3CC[C@H](CN)CC3)n2)cc1`, the inhibition constant Ki on Coagulation factor XI was 0.35 µM; at Coagulation factor VII it was above 10.9 µM; at Coagulation factor X it was above 8.18 µM; at Plasma kallikrein, 0.22 µM.
The like results for `CN(C)C(=O)c1ccc(-c2c[nH]c([C@H](Cc3ccccc3)NC(=O)[C@H]3CC[C@H](CN)CC3)n2)cc1` were, in that order, 2.86 µM, above 10.9 µM, above 8.18 µM and 5.27 µM.
With `NC[C@H]1CC[C@H](C(=O)N[C@@H](Cc2ccccc2)c2nc(-c3ccc(CC(=O)O)cc3)c[nH]2)CC1`, the inhibition constant (Ki) at Coagulation factor XI is 0.15 µM; on Coagulation factor VII, above 10.9 µM; on Coagulation factor X, above 8.18 µM; on Plasma kallikrein it was 0.765 µM.
As for `NC[C@H]1CC[C@H](C(=O)N[C@@H](Cc2ccccc2)c2nc(-c3cccc(C(N)=O)c3)c[nH]2)CC1`, the inhibitory constant (Ki) on Coagulation factor XI was 1.1 µM; at Coagulation factor VII, above 10.9 µM; on Coagulation factor X it was above 8.18 µM; on Plasma kallikrein, 0.91 µM.
Regarding `NC[C@H]1CC[C@H](C(=O)N[C@@H](Cc2ccccc2)c2nc(-c3cccc(CC(=O)O)c3)c[nH]2)CC1`, the Ki at Coagulation factor XI is 0.275 µM; on Coagulation factor VII it was above 10.9 µM; on Coagulation factor X it was above 8.18 µM; on Plasma kallikrein it was 0.92 µM.
Take `NC[C@H]1CC[C@H](C(=O)N[C@@H](Cc2ccccc2)c2nc(-c3cccc(CC(N)=O)c3)c[nH]2)CC1`: the Ki on Coagulation factor XI was 0.545 µM; on Coagulation factor VII, above 10.9 µM; at Coagulation factor X it was above 8.18 µM; at Plasma kallikrein it was 1.9 µM.
Regarding `NC[C@H]1CC[C@H](C(=O)N[C@@H](Cc2ccccc2)c2nc(-c3ccc(C(N)=O)cc3)c(Br)[nH]2)CC1.O=C(O)C(F)(F)F`, the inhibition constant Ki on Coagulation factor XI is 0.009 µM; at Coagulation factor VII it was above 10.9 µM; on Coagulation factor X, above 8.18 µM; on Plasma kallikrein, 0.045 µM. The 2aPTT in data set [1] stood at 10 µM.
As to `NC[C@H]1CC[C@H](C(=O)N[C@@H](Cc2ccccc2)c2nc(-c3ccc(C(N)=O)cc3)c(Cl)[nH]2)CC1.O=C(O)C(F)(F)F`, the inhibitory constant (Ki) was 0.004 µM at Coagulation factor XI, above 10.9 µM at Coagulation factor VII, above 9 µM at Coagulation factor X and 0.02 µM on Plasma kallikrein. Further, the 2aPTT in data set [1] amounted to 6 µM.
The like results for `NC[C@H]1CC[C@H](C(=O)N[C@@H](Cc2ccccc2)c2nc(-c3ccc(C(N)=O)cc3)c(F)[nH]2)CC1.O=C(O)C(F)(F)F` were, in that order, 0.003 µM, above 13.4 µM, 1.37 µM, 0.008 µM and 2 µM.
The like results for `NC[C@H]1CC[C@H](C(=O)N[C@@H](Cc2ccccc2)c2nc(-c3ccc4c(N)n[nH]c4c3)c[nH]2)CC1.O=C(O)C(F)(F)F` were, in that order, 0.003 µM, above 10.9 µM, above 8.18 µM, 0.05 µM and 2 µM.
The like results for `NC[C@H]1CC[C@H](C(=O)N[C@@H](Cc2ccccc2)c2nc(-c3ccc4c(N)n[nH]c4c3)c(F)[nH]2)CC1.O=C(O)C(F)(F)F` were, in that order, 0.0003 µM, 6.2 µM, above 8.18 µM, 0.002 µM and 0.5 µM.
On to `NC[C@H]1CC[C@H](C(=O)N[C@@H](Cc2ccccc2)c2ncc(-c3ccccc3)o2)CC1`, for which the figures for the Ki at Coagulation factor XI and at Plasma kallikrein were 1.44 µM and 3.44 µM, respectively.
As to `NC[C@H]1CC[C@H](C(=O)N[C@@H](Cc2ccccc2)c2nc(-c3ccccc3)n[nH]2)CC1`, the inhibition constant (Ki) on Coagulation factor XI was found to be 0.98 µM; on Plasma kallikrein it was 2.22 µM.
Consider `NC[C@H]1CC[C@H](C(=O)N[C@@H](Cc2ccccc2)c2cc(-c3ccccc3)n[nH]2)CC1`, for which the figures for the Ki at Coagulation factor XI and at Plasma kallikrein were 6.94 µM and 5.02 µM, respectively.
Turning to `NC[C@H]1CC[C@H](C(=O)N[C@@H](Cc2ccccc2)c2nn(-c3ccccc3)c(=O)[nH]2)CC1`, the Ki on Coagulation factor XI was 3.07 µM; on Plasma kallikrein it was 4.82 µM.
The like results for `NC[C@H]1CC[C@H](C(=O)N[C@@H](Cc2ccccc2)c2c[nH]c(-c3ccccc3)n2)CC1` were, in that order, 1.64 µM and 4.5 µM.
`Cl.NC[C@H]1CC[C@H](C(=O)N[C@@H](Cc2ccccc2)c2nc(-c3ccc4c(N)n[nH]c4c3)c(Cl)[nH]2)CC1` showed a solubility in data set [2] of 0.946 mg/mL. In the data set with Oryctolagus cuniculus, the ED50 was 0.6 mg/kg.
With `NC[C@H]1CC[C@H](C(=O)N[C@@H](Cc2ccccc2)c2nc(-c3ccc(C(=O)O)cc3)c[nH]2)CC1` (mixture of isomers), the inhibition constant Ki was 0.59 µM on Coagulation factor XI, above 10.9 µM at Coagulation factor VII, above 8.18 µM on Coagulation factor X and 3.82 µM at Plasma kallikrein.
The like results for `NC[C@H]1CC[C@H](C(=O)N[C@@H](Cc2ccccc2)c2nc(-c3ccc(CC(N)=O)cc3)c[nH]2)CC1` (mixture of isomers) were, in that order, 0.4 µM, above 10.9 µM, above 8.18 µM and 1.31 µM.

One may read the Ki as a dissociation constant, usually derived from enzyme kinetics or from competition with a known ligand. As usually defined, the solubility is the dissolved amount per volume that the medium holds. Low readings indicate little dissolved substance, high ones much dissolved substance.
